Measurements gathered from unrelated publications.
Target: Homeodomain-interacting protein kinase 3 (HIPK3, Homo sapiens, UniProt Q9H422)

Compound	effect on	action	method	tested at	quantity	value
COc1cc2nccc(Oc3ccc(NC(=O)c4c5n(n(-c6ccc(F)cc6)c4=O)CCCC5)cc3)c2cc1OC	enzyme activity	inhibitor		0.1 µM	inhibition	-8%
O=C(O)c1ccc2c(c1)nc(Nc1ccccc1)c1ncncc12	enzyme activity	inhibitor	radiometric	1 µM	remaining activity	13%
CNC(=O)c1cc(Oc2ccc(NC(=O)Nc3ccc(Cl)c(C(F)(F)F)c3)cc2)ccn1	cell-free assay			0.5 µM	remaining signal	85.7%
FC(F)(F)Oc1cccc(-c2cnc3ccc(-c4ccncc4)nn23)c1	enzyme activity	inhibitor	radiometric	1 µM	activity vs control	44%
CC(C)CC(=O)N1CCc2nc(-c3ccc(Br)cc3)nc(N(C)Cc3ccccc3)c2C1	cell-free assay		competition with immobilised ligand	0.1 µM	remaining binding	100%
O=C(Nc1cnn(-c2csc(C(=O)NC3COC3)c2)c1)Nc1c(F)cccc1Cl	enzyme activity	inhibitor		5 µM	remaining activity	98.8%
CCCOc1ccc([C@H]2[C@H](C(=O)O)[C@@H](c3ccc4c(c3)OCO4)CN2CC(=O)Nc2c(CC)cccc2CC)cc1	cell-free assay		competition with immobilised ligand	1 µM	remaining binding	74%
O=C(O)c1ccc2c(c1)nc(Nc1ccc(Cl)cc1)c1ccncc12	enzyme activity	inhibitor	radiometric	1 µM	remaining activity	9%
CCN(CC)CCNC(=O)c1c(C)[nH]c(/C=C2\C(=O)Nc3ccc(F)cc32)c1C	enzyme activity	inhibitor		10 µM	inhibition	82%
O=C(NC[C@@H]1[C@H]2CN(C(=O)OCc3cc(C(F)(F)F)cc(C(F)(F)F)c3)C[C@@H]12)c1ccc2[nH]nnc2c1	cell-free assay		competition with immobilised ligand	1 µM	remaining binding	89%
O=C(O)c1ccc2c(c1)nc(Nc1cccc(F)c1)c1ncncc12	enzyme activity	inhibitor	radiometric	1 µM	remaining activity	5%
CO[C@H]1CC[C@H](CNc2ccc(S(=O)(=O)NC(=O)c3ccc(N4CCN(CC5=C(c6ccc(Cl)cc6)CC(C)(C)CC5)CC4)cc3Oc3cnc4[nH]ccc4c3)cc2[N+](=O)[O-])CC1	cell-free assay		competition with immobilised ligand	1 µM	remaining binding	100%
COc1cc(/C=C/C(=O)CC(=O)/C=C/c2ccc(O)c(OC)c2)ccc1O	enzyme activity	inhibitor		1 µM	activity vs control	88%
O=C(O)c1ccc2c(c1)nc(Nc1ccc(Cl)cc1)c1ncncc12	enzyme activity	inhibitor	radiometric	1 µM	remaining activity	7%
Cc1noc([C@H]2C[C@@H](c3ccc(C(F)(F)F)cc3)CN(C(=O)N3CCS(=O)(=O)C3)C2)n1	cell-free assay		competition with immobilised ligand	1 µM	remaining binding	96%
CN1CC(Oc2cnc(C#N)cc2-c2ccn3nc(NC(=O)C4CC4)cc3c2)C1	enzyme activity	inhibitor		1 µM	inhibition	-3%
Cc1ccc(Nc2nccc(N(C)c3ccc4c(C)n(C)nc4c3)n2)cc1S(N)(=O)=O	enzyme activity	inhibitor		10 µM	inhibition	20%
CNC(=O)Nc1ccc2c(c1)[C@@]1(CC2)OC(=O)N(CC(=O)N(Cc2ccc(F)cc2)[C@@H](C)C(F)(F)F)C1=O	cell-free assay		competition with immobilised ligand	1 µM	remaining binding	90%
C#Cc1cccc(Nc2ncnc3cc(OCCOC)c(OCCOC)cc23)c1	cell-free assay			0.5 µM	remaining signal	102%
COc1cc2ncnc(Nc3ccc(Oc4ccccc4)cc3C)c2cc1OC	enzyme activity	inhibitor		1 µM	inhibition	3%
O=C(O)c1ccc2c(c1)nc(NCc1ccccc1)c1ccncc12	enzyme activity	inhibitor	radiometric	1 µM	remaining activity	68%
COc1cc2ncnc(Nc3ccc(F)c(Cl)c3)c2cc1OCCCN1CCOCC1	cell-free assay			0.5 µM	remaining signal	103%
O=C(NCc1ncc(C(F)(F)F)cc1Cl)c1ccc2c(c1)C1(CCS(=O)(=O)CC1)[C@H](C1CC1)N2S(=O)(=O)c1ccc(F)cc1	cell-free assay		competition with immobilised ligand	1 µM	remaining binding	82%
O=C(O)c1ccc2c(c1)nc(NCCc1cccc(Cl)c1)c1ccncc12	enzyme activity	inhibitor	radiometric	1 µM	remaining activity	29%
CCCS(=O)(=O)Nc1ccc(F)c(C(=O)c2c[nH]c3ncc(-c4ccc(Cl)cc4)cc23)c1F	enzyme activity	inhibitor		1 µM	inhibition	< 10%
O=C(O)c1ccc2c(c1)nc(Nc1ccc3ccccc3c1)c1ncncc12	enzyme activity	inhibitor	radiometric	1 µM	remaining activity	3%
Cn1c(=O)n(-c2ccc(C(C)(C)C#N)cc2)c2c3cc(-c4cnc5ccccc5c4)ccc3ncc21	enzyme activity	inhibitor		10 µM	remaining activity	102%
COc1cc(-c2cc(-c3ccc(N4CCNCC4)cc3)cnc2C)cc(OC)c1OC	enzyme activity	inhibitor		0.1 µM	inhibition	1%
COc1cccc(CNC(=O)c2nc3scc(COCc4ccc(C(=O)O)cc4)c3c(=O)[nH]2)c1	cell-free assay		competition with immobilised ligand	1 µM	remaining binding	73.7%
N#Cc1cccc(Nc2nc3cc(C(=O)O)ccc3c3cnccc23)c1	enzyme activity	inhibitor	radiometric	1 µM	remaining activity	13%
